Screening data (PubChem BioAssay)
Compounds with a hit are over-represented: about 3.7% of the library has one in this group of screens.
KCNQ1 block – inhibitors of human KCNQ1 potassium channel | P51787 | CHO-K1 KCNQ1, FluxOR thallium flux fluorescence; hits give high values | B-score at 10 µM | 310,000 tested, 1.3% active;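 active = compounds whose thallium flux B-score, printed positive for inhibition, exceeds three library SD while starting fluorescence stays within three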;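 also: channel opened by potassium depolarization with thallium stimulus after 20 min compound exposure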
KCNK9 inh-1 – blocks the human KCNK9 two-pore domain potassium channel. AID 488922. HEK293 KCNK9, FluxOR thallium flux fluorescence; hits give low values. 310,000 tested, 1.2% active. Q9NPC2. B-score at 10 µM;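 active = ratio B-score over 3 SD below the library mean, with starting fluorescence within 5 SD of its mean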;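 also: negative B-score means less thallium flux so channel inhibition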
hERG protect – hERG (human) protection from proarrhythmic block; CHO-hERG, FluxOR thallium flux, dofetilide IC70 present; activation (rescue from dofetilide block), less the hit threshold, % at 10 µM; 310,000 tested, 0.51% active;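 active = activation above the mean of controls blocked by dofetilide plus 5 SD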;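 also: thallium influx through hERG after potassium depolarization seen as dye fluorescence rise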
Kir21 block – inhibitors of mouse Kir2.1 inward-rectifier potassium channel. P35561. HEK293-Kir2.1, FluxOR thallium flux fluorescence; hits give low values. B-score at 10 µM. 310,000 tested, 0.85% active;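 active = fluorescence ratio B-score at or below minus 3 SD of library scores, with starting-brightness B-score within 2 SD, cut at about -4.2 in these data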;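 also: channel flux triggered by added potassium and thallium sulfate stimulus; B-score of peak minus minimum fluorescence over baseline after thallium stimulus; more negative B-score means stronger Kir2.1 block with less thallium influx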
KCNQ1 pot – potentiates or activates the human KCNQ1 potassium channel; P51787; B-score at 10 µM; 310,000 tested, 0.35% active; CHO-K1 KCNQ1, thallium flux FluxOR fluorescence; hits give high values; AID 2648;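 active = fluorescence ratio B-score, a plate-corrected score, at least three library SD, with initial intensity B-score within 5 SD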
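Assay system: stable KCNQ1 CHO-K1 line; medium: assay buffer, equal DMSO in all wells; timing: 90 min dye loading and 20 min compound exposure, both at room temperature; technique: kinetic FluxOR thallium fluorescence, 10-s 1-Hz baseline, 110-s post-stimulus read; read-out basis: B score of baseline-normalized fluorescence ratio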
KCNK3 inh – human KCNK3 channel inhibition, primary screen. O14649. CHO-KCNK3 thallium flux, FluxOR fluorescence; hits give low values. B-score at 10 µM. 340,000 tested, 0.84% active. AID 602410;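 active = B-score under library mean minus 4 SD, starting fluorescence ratio at most library mean plus 5 SD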;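 also: more negative B-score means stronger inhibition of thallium flux through KCNK3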
hERG ctr – blocks human hERG, in counter-screen for Kir2.1 inhibitors. shares compounds with Kir21 block. hERG-expressing cells, thallium flux. inhibition, % at 10 µM. 320 tested, 20% active;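 also: host cells are CHO cells stably expressing hERG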
KCNK9 inh-2 – selectivity of Kir2.1 inhibitors: effect on human KCNK9; 320 tested, 5% active; KCNK9-expressing cells, ion flux inhibition; shares compounds with Kir21 block; inhibition, % at 10 µM; AID 2329
Kir21 ephys inh – inhibitors of mouse Kir2.1 potassium channel; inhibition, % at 25 µM; 320 tested, 71% active; shares compounds with Kir21 block; Kir2.1 cells, automated patch-clamp current inhibition; AID 463252
KCNQ1 block val – human KCNQ1 channel inhibition, validation assay; shares compounds with KCNQ1 block; KCNQ1 cell line, FluxOR thallium flux fluorescence; inhibition, % at 10 µM; 1,600 tested, 93% active; AID 588353;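 active = primary screen active, with duplicate mean exceeding buffer control mean plus 3 SD of buffer wells, cut at about 28% in these data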
CHO KCNQ1 ctr – activity in parental CHO cells lacking KCNQ1; shares compounds with KCNQ1 block; parental CHO-K1, FluxOR thallium flux fluorescence ratio; hits give low values; zero means no signal rise above baseline; fluorescence ratio (Tl flux) at 10 µM; 1,600 tested, 21% active; AID 588366;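 active = mean of duplicate thallium-flux fluorescence ratios in parental host cells more than 5 SD below the buffer control mean, cut at about 0.38 in these data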;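 also: ratio is peak minus minimum fluorescence divided by baseline fluorescence; actives read low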
KCNQ1 ephys val – blocks human KCNQ1 current in automated patch clamp | shares compounds with KCNQ1 block | KCNQ1-CHO cells | calls only at 10 µM | 490 tested, 20% active;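 active = KCNQ1 current drop exceeding 3 SD of negative control wells, seen in both duplicate runs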;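 also: steady state current during a 2 s step from -80 to +40 mV; negative values mean current inhibition and positive values mean potentiation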
KCNQ2 spec – KCNQ1 inhibitor that also blocks rat KCNQ2 channel; AID 651746; KCNQ2 cells, FluxOR thallium flux fluorescence; inhibition, % at 10 µM; 1,600 tested, 71% active; shares compounds with KCNQ1 block;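 active = mean percent inhibition of the KCNQ2 thallium signal more than 5 SD above the buffer-only control wells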;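 also: KCNQ2 expressed in CHO cells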
KCNQ1-KCNE1 inh – KCNQ1 inhibitor that also blocks human KCNQ1/KCNE1 channel. KCNQ1/KCNE1 cells, FluxOR thallium flux fluorescence. AID 652147. inhibition, % at 10 µM. 1,600 tested, 77% active. shares compounds with KCNQ1 block;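 active = mean percent inhibition of duplicate wells above the buffer-only control mean plus 3 SD of those controls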
KCNK9 block conf – human KCNK9 inhibitor confirmation. inhibition, % at 10 µM. shares compounds with KCNK9 inh-1. 4,900 tested, 43% active. HEK293 KCNK9 cells, FluxOR thallium flux fluorescence;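 active = thallium signal inhibited by more than 5 SD of the compound-free buffer control wells, on both duplicate plates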
Kir21 sel – tests whether KCNK9 modulators also affect mouse Kir2.1; shares compounds with KCNK9 inh-1; Kir2.1 cells, FluxOR thallium flux fluorescence; inhibition, % at 10 µM; 4,900 tested, 4% active;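 active = thallium signal drop more than 5 SD beyond the mean of the no-compound control wells, seen in both duplicate plates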;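 also: signal is fluorescence rise after thallium addition divided by baseline fluorescence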
HEK293 Tl ctr – second check of KCNK9 modulator effects in non-induced HEK293 cells; shares compounds with KCNK9 inh-1; FluxOR thallium flux; inhibition, % at 10 µM; 4,900 tested, 40% active; AID 492997;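 active = thallium signal drop beyond 5 SD of the untreated control mean, on both duplicate plates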
KCNK3 confirm – human KCNK3 channel inhibition, confirmation assay; shares compounds with KCNK3 inh; CHO-KCNK3 thallium flux, FluxOR fluorescence; 0% buffer, 100% carvedilol maximal block; ratio percent of control, % at 10 µM; 2,400 tested, 99% active;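 active = ratio percent of control, averaged over triplicates, above buffer control mean plus 5 SD, cut at about 64% in these data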;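 also: ratio is the fluorescence rise from min to max over baseline after thallium stimulus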
KCNK3 uninduced – activity in cells without induced KCNK3 expression. shares compounds with KCNK3 inh. non-induced KCNK3 parental cells, FluxOR thallium flux; hits give low values. thallium flux ratio (lower = more inhibition) at 10 µM. 2,400 tested, 40% active;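 active = thallium flux ratio, averaged over three wells, more than 5 SD below the buffer control mean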;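 also: host cells are CHO cells without KCNK3 induction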
A number is an active result. Unless noted, no rule for the calls is given here.

CC1(C)C(=O)N(c2ccccc2)C(=O)c2ccccc21 was read as KCNQ1 block inactive, KCNK9 inh-1 inactive, hERG protect inactive, Kir21 block inactive, KCNQ1 pot inactive and KCNK3 inh inactive.
`O=C(Cc1ccc([N+](=O)[O-])cc1)Nc1cccc(C(=O)N2CCCC2)c1` gave KCNK3 inh inactive.
Screening CCCCN1C(=O)Nc2ccccc2S1=O (stereo unspecified) returned KCNQ1 block inactive, KCNK9 inh-1 inactive, hERG protect inactive, Kir21 block inactive, KCNQ1 pot inactive and KCNK3 inh inactive.
Cc1ccc(-c2nc3ccccn3c2NCc2ccc3c(c2)OCO3)cc1 was read as KCNQ1 block 10, KCNK9 inh-1 -17, hERG protect inactive, Kir21 block -7.1, KCNQ1 pot inactive, KCNK3 inh -9.9, hERG ctr 63%, KCNK9 inh-2 56%, Kir21 ephys inh inactive, KCNQ1 block val 118, CHO KCNQ1 ctr inactive, KCNQ1 ephys val inactive, KCNQ2 spec 113%, KCNQ1-KCNE1 inh 188%, KCNK9 block conf 52%, Kir21 sel inactive, HEK293 Tl ctr inactive, KCNK3 confirm 143 and KCNK3 uninduced inactive.
`CCCCc1nc(N2CCN(C(=O)c3ccco3)CC2)c(C#N)c2c1CCCC2` gave KCNQ1 block 9, KCNK9 inh-1 -6.78, hERG protect inactive, Kir21 block inactive, KCNQ1 pot inactive, KCNK3 inh -9.38, KCNQ1 block val 97.5, CHO KCNQ1 ctr 0.338, KCNQ2 spec 107.7%, KCNQ1-KCNE1 inh 46.0%, KCNK3 confirm 119.7 and KCNK3 uninduced inactive.
`Cc1cccc2sc(NC(=O)C3c4ccccc4Oc4ccccc43)nc12` gave KCNQ1 block 13, KCNK9 inh-1 -10.4, hERG protect inactive, Kir21 block inactive, KCNQ1 pot inactive, KCNK3 inh -10.4, KCNQ1 block val 112.0, CHO KCNQ1 ctr inactive, KCNQ1 ephys val inactive, KCNQ2 spec 76.0%, KCNQ1-KCNE1 inh 144.0%, KCNK9 block conf 44.0%, Kir21 sel inactive, HEK293 Tl ctr 40.5%, KCNK3 confirm 129.7 and KCNK3 uninduced 0.146.
For C=CCc1ccc(OCC(O)CN2CCc3ccccc3C2)c(OC)c1 (stereo unspecified) the results were KCNQ1 block inactive, KCNK9 inh-1 inactive, hERG protect inactive, Kir21 block -5.8, KCNQ1 pot inactive, KCNK3 inh -9, hERG ctr 56%, KCNK9 inh-2 inactive, Kir21 ephys inh 25%, KCNK3 confirm 103 and KCNK3 uninduced 0.14.
Screening CCN(Cc1cc(=O)n2ccsc2n1)c1cccc2ccccc12 returned KCNQ1 block inactive, KCNK9 inh-1 inactive, hERG protect inactive, Kir21 block inactive, KCNQ1 pot inactive and KCNK3 inh inactive.
CCOC(=O)N1CCC(n2c(SCC(=O)Nc3ccccc3OC)nc3ccccc3c2=O)CC1 was read as KCNQ1 block 6, KCNK9 inh-1 inactive, hERG protect inactive, Kir21 block inactive, KCNQ1 pot inactive, KCNK3 inh -8.91, KCNQ1 block val 82.0, CHO KCNQ1 ctr 0.379, KCNQ2 spec 109.0%, KCNQ1-KCNE1 inh 136.0%, KCNK9 block conf inactive, Kir21 sel inactive, HEK293 Tl ctr inactive, KCNK3 confirm 109.7 and KCNK3 uninduced 0.151.
For CCOc1ccc(NC(=O)CC(NCc2ccccn2)C(=O)O)cc1 (stereo unspecified) the results were KCNQ1 block inactive, KCNK9 inh-1 inactive, hERG protect inactive, Kir21 block inactive, KCNQ1 pot inactive and KCNK3 inh inactive.
Cn1c2ccccc2c2cc(/C=C(\NC(=O)c3ccccc3)C(=O)O)ccc21 was read as KCNQ1 block inactive, KCNK9 inh-1 inactive, hERG protect inactive, Kir21 block inactive, KCNQ1 pot inactive and KCNK3 inh inactive.
Screening Cc1noc(C)c1COC(=O)CCN1c2ccccc2Sc2ccccc21 returned KCNQ1 block inactive, KCNK9 inh-1 inactive, hERG protect inactive, Kir21 block -7.3, KCNQ1 pot inactive, KCNK3 inh -9.7, hERG ctr inactive, KCNK9 inh-2 inactive, Kir21 ephys inh 10%, KCNK3 confirm 126 and KCNK3 uninduced 0.14.
CCOC(=O)CSc1nc(Cc2ccccc2)nc2ccccc12 was read as KCNQ1 block inactive, KCNK9 inh-1 -13, hERG protect inactive, Kir21 block -6, KCNQ1 pot inactive, KCNK3 inh inactive, hERG ctr inactive, KCNK9 inh-2 inactive, Kir21 ephys inh 32%, KCNK9 block conf 36%, Kir21 sel inactive, HEK293 Tl ctr inactive, KCNK3 confirm 96 and KCNK3 uninduced inactive.
`COc1cccc(OCc2cc(C(=O)N3CCN(C)C(c4ccccc4)C3)no2)c1` (stereo unspecified) gave KCNQ1 block inactive, KCNK9 inh-1 inactive, hERG protect inactive, Kir21 block inactive, KCNQ1 pot inactive, KCNK3 inh inactive, KCNK9 block conf inactive, Kir21 sel inactive and HEK293 Tl ctr inactive.
O=[N+]([O-])c1cccc(-c2csc(Nc3ccccc3)n2)c1 was read as KCNQ1 block inactive, KCNK9 inh-1 inactive, hERG protect inactive, Kir21 block inactive, KCNQ1 pot inactive, KCNK3 inh -14, hERG ctr inactive, KCNK9 inh-2 inactive, Kir21 ephys inh inactive, KCNK3 confirm 124 and KCNK3 uninduced 0.14.
